Source: PubChem (several laboratories)
Ecoli WT expand = growth inhibitors of wild-type E. coli, primary screen, strain BW25113, expanded library, OD600; OD600 absorbance; growth inhibition, % at 100 µM; hit rate 0.15% among 98,000; AID 710, 2007;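 active = growth inhibition above about 50% at one test dose, limit read from the data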;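 also: growth measured after 20 h incubation at 37 °C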
AP ELISA ortho = alternative complement pathway inhibitors, primary screen, biochemical, ELISA, human serum, orthogonally pooled compounds; LPS-coated ELISA, C3 deposition; tested in compound mixtures; inhibition, % at 5 µM; hit rate 0.08% among 62,000;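 active = inhibition above 30% in each of the two pooled mixtures holding the compound, so the lower value exceeds 30%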;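 also: 0% = serum in Mg-EGTA without compound and 100% = EDTA serum blank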
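Test system: human serum complement alternative pathway, C3 deposition onto LPS / Medium: Mg2+-EGTA GVB++ buffer containing human serum at 1:15 dilution / Probe or stimulus: Plate-bound LPS / Times: 1 h at 37 °C / Signal: ELISA with HRP anti-human C3 antibody, TMB substrate, absorbance 450 nm / Measure: percent inhibition / Repeats: two pool placements per compound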
tolC growth inh = growth inhibitors of E. coli tolC mutant, primary screen, strain BW25113 ΔtolC::kan, 384-well | OD615 | growth inhibition, % at 10 µM (by protocol) | hit rate 2.2% among 65,000 | AID 573, 2007;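 active = growth inhibition at or above a cutoff equal to the mean over every tested compound plus 3 SD, cut at about 60% in these data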;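 also: growth measured after 20 h incubation at 37 °C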
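Assay system: tolC-deleted E. coli BW25113. Medium: kanamycin-containing LB broth (50 µg/mL). Dosing: 10 µM final, single dose. Timing: bacterial growth with compound for 20 h at 37 °C. Detection: A615 absorbance measurement. Read-out basis: growth inhibition in percent.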
M1 antagonist = antagonists of rat M1 muscarinic receptor; Muscarinic acetylcholine receptor M1 (Rattus norvegicus), P08482; AID 628, 2007; B-score at 10 µM; CHO-M1 cells, Fluo-4 calcium, ACh EC80 antagonist mode; stronger effect = lower value; hit rate 3.4% among 64,000;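 active = calcium fluorescence response, raw or row-and-column corrected B-score, differing from the plate sample mean either way at a set confidence level, mostly lower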
WNV NS2B-NS3 inh = inhibitors of WNV NS2B-NS3 protease, primary screen, biochemical, fluorogenic substrate | AID 577, 2007 | z-score (concentration not given with the values) | fluorogenic substrate Ex360/Em465; stronger effect = lower value | hit rate 0.18% among 65,000 | Genome polyprotein (West Nile virus), P06935; in the data active = z-score below about -3
Target sequence (P06935 1371-1501 limits assumed): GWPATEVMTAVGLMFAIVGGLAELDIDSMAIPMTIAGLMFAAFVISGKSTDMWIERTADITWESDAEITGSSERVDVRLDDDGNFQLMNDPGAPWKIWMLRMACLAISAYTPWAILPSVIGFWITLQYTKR
Target sequence (P06935 1502-1679 limits assumed): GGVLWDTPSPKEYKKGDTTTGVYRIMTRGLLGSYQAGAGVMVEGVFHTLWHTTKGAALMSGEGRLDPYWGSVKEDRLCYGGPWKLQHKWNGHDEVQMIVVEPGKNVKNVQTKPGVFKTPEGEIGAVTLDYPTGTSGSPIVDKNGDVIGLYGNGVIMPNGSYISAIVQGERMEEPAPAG
M1 ag = M1 muscarinic receptor agonists, primary screen, CHO-M1 cells, Fluo-4 calcium, agonist mode | Muscarinic acetylcholine receptor M1 | hit rate 3% among 64,000 | AID 626, 2007 | Fluo-4 calcium fluorescence; stronger effect = higher value | B-score at 10 µM;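 active = fluorescence rise, raw or as B-score row- and column-corrected plate score, outside the 99.7% band of its plate's samples, either direction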
M1 antag conf = rat M1 muscarinic receptor antagonists, confirmation, CHO cells, Fluo-4 calcium, duplicate; shares compounds with M1 antagonist; ACh EC80 antagonism; stronger effect = lower value; calcium response (max-min fluorescence) at 10 µM; hit rate 43% among 1,700; AID 677, 2007;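 active = calcium response below the same-plate mean of wells given acetylcholine alone at its 80%-effect dose, minus 3 SD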;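 also: raw fluorescence intensity difference in arbitrary instrument units and not normalized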
mGluR4 antag = human mGluR4 response to M1 antagonist hits, M1 allosteric modulator project, cell-based, antagonist mode, secondary assay 1 | shares compounds with M1 antagonist | AID 678, 2007 | fluorescence response (max-min) at 10 µM | hit rate 0.9% among 1,700 | CHO-mGluR4 calcium flux, Fluo-4 fluorescence, glutamate EC80; stronger effect = lower value;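 active = fluorescence response below the plate's average for near-maximal glutamate wells, less 3 SD of those wells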;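 also: raw unnormalized fluorescence span taken in the window right after glutamate addition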
An asterisk follows results filed as active. The list is not random: actives were taken first. Their share in the collection is about 5.2%.

CCCCOC(=O)Nc1ccc(C)c(Cl)c1 was read as Ecoli WT expand 25.0.
C=CCN(C)CCCNC(=O)/C=N/O was read as AP ELISA ortho -0.2, tolC growth inh 6.3, M1 antagonist 0.28, WNV NS2B-NS3 inh 0.89 and M1 ag -0.249.
`Cn1c(=O)c(-c2cc(Br)ccc2N)nc2ccccc21` gave Ecoli WT expand 2.0.
COc1ccccc1N1CCN(C(=O)COc2ccc(Cl)cc2Br)CC1 was read as Ecoli WT expand -11.0, AP ELISA ortho 1.8, tolC growth inh 35.8, M1 antagonist -0.178, WNV NS2B-NS3 inh -0.08 and M1 ag -0.242.
Screening CCCCC(=O)Nc1ccc(F)c(Cl)c1 returned Ecoli WT expand 15.0, AP ELISA ortho 13.4, tolC growth inh 10.3, M1 antagonist 0.0747, WNV NS2B-NS3 inh -0.76 and M1 ag 0.
Screening Cn1c(=Nc2ccc(N3CCOCC3)cc2)ccc2ccccc21 returned Ecoli WT expand 2.0, AP ELISA ortho 4.3, tolC growth inh -13.1, M1 antagonist -10.5*, WNV NS2B-NS3 inh -1.07, M1 ag 0.318, M1 antag conf 289* and mGluR4 antag 197.
`COc1cc2c(cc1OC)CN(C(=O)c1ccc(OC)c(S(=O)(=O)N3CCOCC3)c1)CC2` gave Ecoli WT expand 7.0, AP ELISA ortho -3.6, tolC growth inh -3.3, M1 antagonist -0.836*, WNV NS2B-NS3 inh 0.07, M1 ag -0.731, M1 antag conf 586 and mGluR4 antag 239.
`CC1CCCN(c2nc3c(c(=O)[nH]c(=O)n3C)n2CCCc2ccccc2)C1` (stereo not given) gave Ecoli WT expand 0.0, AP ELISA ortho 5.2, tolC growth inh 32.2, M1 antagonist -0.039, WNV NS2B-NS3 inh -1.6 and M1 ag 3.74.
For CCN(CC)C(=O)C1CCCN(Cc2ccc(F)c(F)c2)C1 (stereo not given) the results were Ecoli WT expand -2.0, AP ELISA ortho -10.0, tolC growth inh -9.8, M1 antagonist -4.11*, WNV NS2B-NS3 inh -1.51, M1 ag 0.828, M1 antag conf 649 and mGluR4 antag 256.
`CCOC(=O)c1c(C)nc2sc3c(c2c1-c1ccc(OC)cc1)NC(c1ccc(OC)cc1)NC3=O` (stereo not given) gave Ecoli WT expand 1.0.
Screening Cc1noc(C)c1S(=O)(=O)N1CCC(C(=O)NCCN2CCC(C)CC2)CC1 returned Ecoli WT expand 1.0, AP ELISA ortho 11.0, tolC growth inh -7.4, M1 antagonist -4.29*, WNV NS2B-NS3 inh -0.61, M1 ag 1.19, M1 antag conf 437 and mGluR4 antag 198.
CCOC(=O)c1cc(C)n(CCCN2CCOCC2)c1C was read as Ecoli WT expand 9.0, AP ELISA ortho 6.9, tolC growth inh -14.3, M1 antagonist -1.01*, WNV NS2B-NS3 inh 0.29, M1 ag -0.197, M1 antag conf 403* and mGluR4 antag 204.
`CC1CCN(CC(O)COC2CCC(C(C)(C)C)CC2)CC1` (stereo not given) gave Ecoli WT expand 18.0, AP ELISA ortho -0.9, tolC growth inh 34.7, M1 antagonist -4.03*, WNV NS2B-NS3 inh -0.61, M1 ag -0.0896, M1 antag conf 481 and mGluR4 antag 230.
For O=C1CC(N2CCN(c3ccc(O)cc3)CC2)C(=O)N1Cc1cccs1 (stereo not given) the results were Ecoli WT expand 1.0, AP ELISA ortho 9.9, tolC growth inh -6.1, M1 antagonist 0.604, WNV NS2B-NS3 inh -0.55 and M1 ag 0.
Screening CCOCCCn1c(=N)c(C(=O)NCc2ccc3c(c2)OCO3)cc2c(=O)n3cccc(C)c3nc21 returned Ecoli WT expand -1.0, AP ELISA ortho 0.9, tolC growth inh 29.4, M1 antagonist -10.5*, WNV NS2B-NS3 inh 0.29, M1 ag 0.407, M1 antag conf 90.5* and mGluR4 antag 202.
Screening CS(=O)(=O)c1nc(-c2ccc(Br)cc2)cc(-c2ccccc2)c1C#N returned Ecoli WT expand -8.0.
`Cc1ccc(S(=O)(=O)N2CCOCC2)cc1C(=O)N1c2ccccc2Sc2ccccc21` gave Ecoli WT expand -3.0.
`Cc1c(CN(C)C(=O)c2sc3cc(Cl)ccc3c2Cl)cnn1C` gave Ecoli WT expand 9.0.
`Cc1ccc(OCC(=O)N2CCN(c3nnc(-c4ccc(C)cc4)c4ccccc34)CC2)cc1` gave Ecoli WT expand -9.0.
`Cc1cccn2c(=O)c3cc(C(=O)NC4CCCCC4)c(=N)n(CCN4CCOCC4)c3nc12` gave AP ELISA ortho 12.7, tolC growth inh -19.9, M1 antagonist -2.42*, WNV NS2B-NS3 inh -0.68, M1 ag 1.35, M1 antag conf 461 and mGluR4 antag 199.
Screening O=C(CN1CCN(C(c2ccccc2)c2ccccc2)CC1)N1CCOCC1 returned Ecoli WT expand 6.0, AP ELISA ortho -7.2, tolC growth inh -18.2, M1 antagonist -19.1*, WNV NS2B-NS3 inh -0.61, M1 ag -0.0209, M1 antag conf 179* and mGluR4 antag 246.
For O=C(CSc1nnc(Cc2ccccc2)n1-c1ccc(F)cc1)N1CCOCC1 the results were Ecoli WT expand -2.0, AP ELISA ortho -4.1, tolC growth inh -6.7, M1 antagonist 0.369, WNV NS2B-NS3 inh 0.38 and M1 ag -1.
CCN(CC)CCOc1ncnc2c1oc1ccccc12 was read as Ecoli WT expand 9.0, AP ELISA ortho 2.0, tolC growth inh 6.2, M1 antagonist -1.58*, WNV NS2B-NS3 inh 0.95, M1 ag 0.0908, M1 antag conf 584* and mGluR4 antag 198.
